Data reported in ChEMBL document CHEMBL1158347, “Substituted quinazolines, part 3. Synthesis, in vitro antitumor activity and molecular modeling study of certain 2-thieno-4(3H)-quinazolinone analogs” (2009).

Columns and labels:
Format in all cases: functional
T47D = assay: Growth inhibition of human T47D cells after 48 hrs
Method in brief: (§1)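 NCI in vitro disease-oriented human tumor cell line screen. Compounds passing a one-dose primary assay (MCF-7, NCI-H460, SF-268; pass = growth of any line reduced to 32% or less) were tested on the 60-line panel over a 5-log dose range. Compounds were dissolved in DMSO, with under 1% DMSO in final dilutions, and tested in duplicate at 6×10^4 cells/ml. Cells were incubated at 37 °C in 5% CO2 for 48 h, then diluted 10-fold in saline and counted with a Coulter counter, with counts corrected for dilution. Controls held PBS/DMSO at identical dilutions. GI50 was reported per line and as subpanel/full-panel mean-graph midpoint.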

[1] = Growth inhibition of human breast cancer cells after 48 hrs; details: Cancer cell lines; method in brief: as §1
HL-60(TB) = assay: Growth inhibition of human HL-60(TB) cells after 48 hrs; details: HL-60, 48 h; for CC50: read-out: LC50 (the source's name)
Method in brief: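 NCI 60-cell-line screen over a 5-log dose range. Compounds were dissolved in DMSO, final DMSO under 1%. Duplicate wells were seeded at 6×10^4 cells/ml, with PBS/DMSO vehicle controls at identical dilutions. Cells were incubated 48 h at 37 °C in humidified 5% CO2, diluted 10-fold in saline, and counted by Coulter counter with dilution correction. GI50 read-out.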

[2] = Growth inhibition of human Colon cancer cells after 48 hrs; details: Cancer cell lines; method in brief: as §1
RPMI-8226 = assay: Growth inhibition of human RPMI8226 cells after 48 hrs; details: RPMI-8226, 48 h; for CC50: read-out: LC50 (the source's name); method in brief: as §1
[3] = Growth inhibition of human prostate cancer cells after 48 hrs; details: Cancer cell lines; for CC50: read-out: LC50 (the source's name); method in brief: as §1
SF-539 = assay: Growth inhibition of human SF539 cells after 48 hrs; details: SF-539, 48 h; for CC50: read-out: LC50 (the source's name); method in brief: as §1
[4] = Growth inhibition of human ovarian cancer cells after 48 hrs; details: Cancer cell lines; method in brief: as §1
[5] = Growth inhibition of human leukemia cells after 48 hrs; details: Leukemia cell; method in brief: as §1
NSCLC = assay: Growth inhibition of human NSCLC cells after 48 hrs; method in brief: as §1
CCRF-CEM = assay: Growth inhibition of human CCRF-CEM cells after 48 hrs; details: for CC50: read-out: LC50 (the source's name); method in brief: as §1
[6] = Growth inhibition of human renal cancer cells after 48 hrs; details: Cancer cell lines; for CC50: read-out: LC50 (the source's name); method in brief: as §1
K562 = assay: Growth inhibition of human K562 cells after 48 hrs; details: K562, 48 h; method in brief: as §1
[7] = Growth inhibition of human CNS cancer cells after 48 hrs; details: Cancer cell lines; for CC50: read-out: LC50 (the source's name); method in brief: as §1
MCF7 = assay: Growth inhibition of human MCF7 cells after 48 hrs; details: MCF7, 48 h; for CC50: read-out: LC50 (the source's name); method in brief: as §1
UACC-257 = assay: Growth inhibition of human UACC257 cells after 48 hrs; details: UACC-257, 48 h; method in brief: as §1
SK-MEL-2 = assay: Growth inhibition of human SK-MEL-2 cells after 48 hrs; details: SK-MEL-2, 48 h; method in brief: as §1
[8] = Growth inhibition of human melanoma cells after 48 hrs; details: Melanoma cell; method in brief: as §1

## O=C(Nn1c(-c2cccs2)nc2ccc(I)cc2c1=O)c1ccccc1
T47D
  GI50: 11 µM
  LC50: > 100 µM
  TGI: 38 µM
[1]
  GI50: 24.5 µM
  TGI: 72.5 µM
HL-60(TB)
  GI50: 34 µM
  TGI: > 100 µM
  CC50: > 100 µM
[2]
  GI50: 35.4 µM
  TGI: 90 µM
RPMI-8226
  GI50: 23 µM
  TGI: 58 µM
  CC50: > 100 µM
[3]
  GI50: 27.2 µM
  TGI: 73.3 µM
SF-539
  GI50: 30 µM
  TGI: > 100 µM
  CC50: > 100 µM
[4]
  GI50: 27.4 µM
  TGI: 74.4 µM
[5]
  GI50: 33.9 µM
  TGI: 71.5 µM
NSCLC
  GI50: 25.6 µM
  TGI: 75.3 µM
CCRF-CEM
  GI50: 39 µM
  TGI: > 100 µM
  CC50: > 100 µM
[6]
  GI50: 32.1 µM
  TGI: 86.7 µM
K562
  GI50: 44 µM
  LC50 (concentration killing 50% of cells): > 100 µM
  TGI: > 100 µM
[7]
  GI50: 27.4 µM
  TGI: 85.8 µM
MCF7
  GI50: 23 µM
  TGI: > 100 µM
  CC50: > 100 µM
UACC-257
  GI50: < 0.01 µM
  LC50: > 100 µM
  TGI: 31 µM
SK-MEL-2
  GI50: 24 µM
  LC50: > 100 µM
  TGI: 69 µM
[8]
  GI50: 35.5 µM
  TGI: 62.1 µM

## O=C(Nc1ccc(I)cc1C(=O)Nc1ccc(O)cc1)c1cccs1
T47D
  GI50: 2 µM
  LC50: 50 µM
  TGI: 11 µM
[1]
  GI50: 11.9 µM
  LC50: 79.4 µM
  TGI: 36.8 µM
HL-60(TB)
  GI50: 8 µM
  TGI: 37 µM
  CC50: > 100 µM
[2]
  GI50: 15.2 µM
  LC50: 74.6 µM
  TGI: 34.5 µM
RPMI-8226
  GI50: 3 µM
  TGI: 18 µM
  CC50: 57 µM
[3]
  GI50: 8.7 µM
  TGI: 21.1 µM
  CC50: 45.8 µM
SF-539
  GI50: < 0.01 µM
  TGI: 15 µM
  CC50: 62 µM
[4]
  GI50: 13.3 µM
  LC50: 72.5 µM
  TGI: 35.4 µM
[5]
  GI50: 11.5 µM
  TGI: 60.6 µM
[5]; read-out: LC50 (the source's name)
  CC50: 91 µM
NSCLC
  GI50: 13.5 µM
  LC50 (concentration killing 50% of cells): 74.6 µM
  TGI: 33.1 µM
[6]
  GI50: 13.2 µM
  TGI: 29.3 µM
  CC50: 64.1 µM
K562
  GI50: 24 µM
  LC50 (concentration killing 50% of cells): > 100 µM
  TGI: > 100 µM
[7]
  GI50: 12.2 µM
  TGI: 32.4 µM
  CC50: 77.6 µM
MCF7
  GI50: 12 µM
  TGI: 33 µM
  CC50: 94 µM
UACC-257
  GI50: < 0.01 µM
  LC50: > 100 µM
  TGI: 22 µM
SK-MEL-2
  GI50: 16 µM
  LC50: 57 µM
  TGI: 30 µM
[8]
  GI50: 11.1 µM
  LC50 (lethal concentration 50%): 63.8 µM
  TGI: 26.9 µM

## NS(=O)(=O)c1ccc(CNc2nc(-c3cccs3)nc3ccc(I)cc23)cc1
T47D
  GI50: 0.2 µM
  LC50: 82 µM
  TGI: 18 µM
[1]
  GI50: 12.3 µM
  LC50: 80.8 µM
  TGI: 32.1 µM
HL-60(TB)
  GI50: 30 µM
  TGI: > 100 µM
  CC50: > 100 µM
[2]
  GI50: 16.7 µM
  LC50: 66.4 µM
  TGI: 37.3 µM
RPMI-8226
  GI50: 19 µM
  TGI: 50 µM
  CC50: > 100 µM
[3]
  GI50: 17.1 µM
  TGI: 41.8 µM
  CC50: 80.8 µM
SF-539
  GI50: 11 µM
  TGI: 31 µM
  CC50: 85 µM
[4]
  GI50: 15.7 µM
  LC50: 89.1 µM
  TGI: 42.6 µM
[5]
  GI50: 23.9 µM
  TGI: 72.3 µM
NSCLC
  GI50: 14.7 µM
  LC50 (concentration killing 50% of cells): 82.2 µM
  TGI: 37 µM
CCRF-CEM
  GI50: 22 µM
  TGI: 60 µM
  CC50: > 100 µM
[6]
  GI50: 13.6 µM
  TGI: 36.1 µM
  CC50: 88.1 µM
K562
  GI50: 37 µM
  LC50 (concentration killing 50% of cells): > 100 µM
  TGI: > 100 µM
[7]
  GI50: 18.2 µM
  TGI: 42.4 µM
  CC50: 89 µM
MCF7
  GI50: 0.6 µM
  TGI: 16 µM
  CC50: > 100 µM
UACC-257
  GI50: 14 µM
  LC50: 54 µM
  TGI: 28 µM
SK-MEL-2
  GI50: 18 µM
  LC50: 61 µM
  TGI: 33 µM
[8]
  GI50: 16 µM
  LC50 (lethal concentration 50%): 58.3 µM
  TGI: 30.5 µM
